Experimental data: ChEMBL document CHEMBL4665889, “Design, Synthesis, and Pharmacological Characterization of a Neutral, Non-Prodrug Thrombin Inhibitor with Good Oral Pharmacokinetics” (J Med Chem, 2020)

How the values were obtained:
[1] = molecular target: T1, Nuclear receptor subfamily 1 group I member 2 (Homo sapiens, UniProt O75469); test: Activation of human PXR expressed in human HepG2 cells; assay type: ADME, cell-based
T1 sequence (O75469 whole entry): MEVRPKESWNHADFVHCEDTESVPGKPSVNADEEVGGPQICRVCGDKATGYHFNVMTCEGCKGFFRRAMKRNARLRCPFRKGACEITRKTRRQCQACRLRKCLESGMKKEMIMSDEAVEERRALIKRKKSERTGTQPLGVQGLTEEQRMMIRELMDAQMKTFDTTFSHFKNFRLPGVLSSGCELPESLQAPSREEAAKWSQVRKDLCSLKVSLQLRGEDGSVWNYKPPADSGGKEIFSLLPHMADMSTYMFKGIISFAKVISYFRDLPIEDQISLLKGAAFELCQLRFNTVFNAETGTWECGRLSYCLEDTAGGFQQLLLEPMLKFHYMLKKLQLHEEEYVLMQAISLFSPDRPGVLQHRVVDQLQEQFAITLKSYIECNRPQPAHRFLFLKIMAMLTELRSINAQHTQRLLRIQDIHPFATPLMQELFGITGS
Method in brief: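 HepG2 cells transiently co-transfected with human PXR and a luciferase reporter under the human CYP3A4 promoter, 48 h before readout. 24 h after seeding, 1:3 serial dilutions (2 nM to 50 μM, 0.5% DMSO) added. Luminescence normalized to rifampicin (100%) and DMSO (0%). MEC is the lowest concentration raising signal above 4-fold SD of DMSO background.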

[2] = Clearance in Wistar rat hepatocytes at 1 uM incubated up to 90 mins by LC-MS/MS analysis; assay type: ADME, cell-based, Hepatocyte; details: for CLhep predicted at 1 µM: Wistar
Method in brief: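 Fresh male Wistar rat hepatocytes, 1 × 10⁶ viable cells/mL, in Williams' medium E at 37 °C, pH 7.4, with 1 μM substrate and <1% acetonitrile. Samples at 2–90 min quenched in acetonitrile and analysed by LC-MS/MS.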

[3] = Permeability from apical to basolateral side in human Caco2 cells incubated for 2 hrs by LC-MS/MS analysis; assay type: ADME, cell-based; details: Caco-2
Method in brief: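 Caco-2 cells grown 15 d on 0.4 μm inserts, TEER ≥600 Ω. Compound (DMSO stock diluted 100-fold) in HBSS pH 7.4 with 10 mM HEPES and 20 mM glucose, added apically or basolaterally. Incubated 2 h at 37 °C and analysed by LC-MS/MS. Papp = (Vr/P0)·(1/S)·(P2/t); mean and SD.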

[4] = Volume of distribution at steady state in Wistar Hannover rat at 0.3 to 0.5 mg/kg, iv by LC-MS/MS analysis; assay type: ADME, organism-based; details: in vivo, dose 0.3-0.5 mg/kg, time <=24 hrs, read-out: Vdss
Method in brief: (§1)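 Male Wistar Hannover rats, catheterized under isoflurane; one day later iv injection into lateral tail vein at 0.3 to 0.5 mg/kg in plasma containing 2% DMSO. Blood sampled via catheter from 0.033 to 24 h. Plasma precipitated with acetonitrile, analysed by LC-MS/MS (10 mM ammonium acetate pH 3.0/acetonitrile gradient). PK parameters calculated from plasma concentrations.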

[5] = AUC/dose in Wistar Hannover rat at 0.3 to 0.5 mg/kg, iv by LC-MS/MS analysis; assay type: ADME, organism-based; details: in vivo, dose 0.3-0.5 mg/kg, time <=24 hrs; method in brief: as §1
[6] = Half life in Wistar Hannover rat at 0.3 to 0.5 mg/kg, iv by LC-MS/MS analysis; assay type: ADME, organism-based; details: in vivo, dose 0.3-0.5 mg/kg, time <=24 hrs; method in brief: as §1
[7] = molecular target: T1, Nuclear receptor subfamily 1 group I member 2; test: Activation of human PXR human hepatocytes assessed as induction of CYP3A4 mRNA expression incubated for 48 hrs by qPCR analysis; assay type: ADME, tissue-based, Hepatocyte
Method in brief: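 Human hepatocytes in collagen sandwich, cultured 1 d, then treated with eight 1:3 serial concentrations for 2 consecutive days with daily media change. mRNA isolated on magnetic beads, reverse transcribed, and quantified by TaqMan qRT-PCR against actin/tubulin. Fold induction over vehicle by ΔΔCt; NOEL reported.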

[8] = MRT in Wistar Hannover rat at 0.3 to 0.5 mg/kg, iv by LC-MS/MS analysis; assay type: ADME, organism-based; details: in vivo, dose 0.3-0.5 mg/kg, time <=24 hrs; method in brief: as §1
[9] = Ratio of drug level in blood to plasma in Wistar Hannover rat at 0.3 to 0.5 mg/kg, iv by LC-MS/MS analysis; assay type: ADME, organism-based; details: blood and plasma, dose 0.3-0.5 mg/kg, time <=24 hrs
[10] = Blood clearance in Wistar Hannover rat at 0.3 to 0.5 mg/kg, iv by LC-MS/MS analysis; assay type: ADME, organism-based; details: whole blood, dose 0.3-0.5 mg/kg, time <=24 hrs; method in brief: as §1
[11] = Oral bioavailability in Wistar Hannover rat at 1 mg/kg by LC-MS/MS analysis; assay type: ADME, organism-based; details: in vivo, time <=24 hrs
Method in brief: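 Catheterized male Wistar Hannover rats dosed by gavage at 1 mg/kg in 10% ethanol/40% PEG/50% water. Blood taken via catheter at 0.083 to 24 h. Plasma precipitated with acetonitrile and analysed by LC-MS/MS. Bioavailability derived against iv dosing at 0.3 to 0.5 mg/kg.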

Compound	MEC [1] [µM]	CLhep predicted at 1 µM [2] [mL/min/kg]	Papp A→B at 2 h [3] [×10⁻⁶ cm/s]	other results
COc1cc(C(=O)N2CC(C)C(O)CC2C)cc2nc(NCc3cccc(Cl)c3)oc12 (stereo not drawn)	2.6	56.7	12.7	
CCCN(CC1CCOC1)C(=O)c1cc(OC)c2oc(NCc3cccc(Cl)c3)nc2c1 (racemic)		65	24.6	
COc1cc(C(=O)N2CC(C)OCC2CCO)cc2nc(NCc3cc(Cl)ccn3)oc12 (stereo not drawn)	17	20	11.1	Vd [4]: 1.3 L/kg; AUC/dose [5]: 0.39 kg·h/L; half-life [6]: 0.5 h; NOAEL [7]: > 10000 ng/mL; MRT [8]: 0.51 h; blood plasma ratio [9]: 1.08; clearance [10]: 40 mL/min/kg
COc1cc(C(=O)N2CC(C)CCC2CCO)cc2nc(NCc3cccc(Cl)c3)oc12 (racemic)	0.32	63.3	19.1	
COc1cc(C(=O)N2CC[C@H](O)[C@@H](C)C2)cc2nc(NCc3cccc(Cl)c3)oc12		36.7		
COc1cc(C(=O)N2CCC(O)CC2)cc2nc(NCc3cccc(Cl)c3)oc12	3.1	21.7	7.1	
COc1cc(C(=O)N2CC(C)OCC2C2CC(O)C2)cc2nc(N[C@H](C)c3cccc(Cl)c3)oc12 (stereo partly drawn)	3.4	56.7		
COc1cc(C(=O)N2CCCC2(C)C)cc2nc(NCc3cccc(Cl)c3)oc12		58.3		
CCC1CC(O)C(C)CN1C(=O)c1cc(OC)c2oc(NCc3cccc(Cl)c3)nc2c1 (racemic)		61.7		
COc1cc(C(=O)N2CCC(O)C(C)C2)cc2nc(NC3(c4cccc(Cl)c4)CC3)oc12 (racemic)		46.7		
COc1cc(C(=O)N2CCC(O)C(C)C2)cc2nc(NCc3cncc(Cl)c3)oc12 (racemic)		40	0.93	
COc1cc(C(=O)N2CC(C)OCC2C2CC(O)C2)cc2nc(N[C@H](CF)c3cccc(Cl)c3)oc12 (stereo partly drawn)	3	56.7		
COc1cc(C(=O)N2CCOC(C)(CCO)C2)cc2nc(N[C@H](C)c3cccc(Cl)c3)oc12 (stereo partly drawn)	0.58	43.3		Vd [4]: 5.6 L/kg; AUC/dose [5]: 0.33 kg·h/L; half-life [6]: 2.7 h; bioavailability [11]: 38%; MRT [8]: 1.8 h; blood plasma ratio [9]: 1.07; clearance [10]: 48.3 mL/min/kg
COc1cc(C(=O)N2C[C@@H](C)OC[C@H]2CCO)cc2nc(N[C@H](C)c3cccc(Cl)c3)oc12	1.4	38.3		
COc1cc(C(=O)N2CC(C)OCC2CCO)cn2nc(NCc3cccc(Cl)c3)nc12 (stereo not drawn)	11	31.7		
COc1cc(C(=O)N2CC(C)(CCO)OC[C@H]2C)cc2nc(N[C@H](C)c3cccc(Cl)c3)oc12 (stereo partly drawn)	0.29	58.3		
O=C(NCc1cccc(Cl)c1)c1ccc2cn(CCN3CCOC3=O)nc2c1			6.2	clearance [10]: 23.3 mL/min/kg
COc1cc(C(=O)N2CCC(O)C(C)C2)cc2nc(NCc3cc(Cl)ccc3O)oc12 (racemic)	8.3			

Compound	MEC [1] [µM]	CLhep predicted at 1 µM [2] [mL/min/kg]	Papp A→B at 2 h [3] [×10⁻⁶ cm/s]	other results
COc1cc(C(=O)N2CCC(O)C(C)C2)cn2nc(NCc3cccc(Cl)c3)nc12 (racemic)	20	35	7.1	
COc1cc(C(=O)N2CC[C@@H](O)C(C)(C)C2)cc2nc(NCc3cccc(Cl)c3)oc12 (racemic)	6.3	51.7		
COc1cc(C(=O)N2CC(C)C(O)CC2CCO)cc2nc(NCc3cccc(Cl)c3)oc12 (racemic)	0.81	4.5	0.94	
COc1cc(C(=O)N2CC(C)(CCO)OC[C@H]2C)cn2nc(NCc3cccc(Cl)c3)nc12 (stereo partly drawn)	15	46.7	8.1	Vd [4]: 2.2 L/kg; AUC/dose [5]: 0.16 kg·h/L; half-life [6]: 0.32 h; NOAEL [7]: > 10000 ng/mL; MRT [8]: 0.36 h; blood plasma ratio [9]: 1.35; clearance [10]: 76.7 mL/min/kg
COc1cc(C(=O)N2CCOCC2(C)C)cc2nc(NCc3cccc(Cl)c3)oc12	1.3			
CC[C@@H]1CO[C@@](C)(CCO)CN1C(=O)c1cc(OC)c2oc(N[C@H](C)c3cccc(Cl)c3)nc2c1	0.26	65	6.8	Vd [4]: 3.7 L/kg; AUC/dose [5]: 0.32 kg·h/L; half-life [6]: 1 h; NOAEL [7]: 1111 ng/mL; MRT [8]: 1.2 h; blood plasma ratio [9]: 1.07; clearance [10]: 65 mL/min/kg
COc1cc(C(=O)N2CC(C)(CCO)OC[C@H]2C)cc2nc(N[C@H](CF)c3cccc(Cl)c3)oc12 (stereo partly drawn)	0.39	56.7		Vd [4]: 3.3 L/kg; AUC/dose [5]: 0.33 kg·h/L; half-life [6]: 1.1 h; MRT [8]: 1.1 h; blood plasma ratio [9]: 0.94; clearance [10]: 53.3 mL/min/kg
COc1cc(C(=O)N2CC(C)CCC2CCO)cc2nc(NCc3cccc(Cl)c3)oc12 (stereo in doubt; 37b)	0.03			CLH ([2]; 1.5 h, 1 µM): 56.7 mL/min/kg
COc1cc(C(=O)N2CCC(O)C(C)C2)cc2nc(NCc3cccc(Cl)c3)oc12 (racemic)	1.4	45	8.4	
COc1cc(C(=O)N2CC(C)OCC2C2CC(O)C2)cc2nc(NCc3cc(Cl)ccn3)oc12 (stereo not drawn)	8.2	45		
COc1cc(C(=O)N2CC(C)OCC2C2CC(O)C2)cn2nc(NCc3cccc(Cl)c3)nc12 (stereo not drawn)	13	50	7.2	
COc1cc(C(=O)N2CC(C)OCC2CO)cc2nc(N[C@H](C)c3cccc(Cl)c3)oc12 (stereo partly drawn)	0.29	15.5		Vd [4]: 2.7 L/kg; AUC/dose [5]: 0.47 kg·h/L; half-life [6]: 1.1 h; MRT [8]: 1.3 h; blood plasma ratio [9]: 0.88; clearance [10]: 40 mL/min/kg
CCCCCCOC(=O)NC(=N)c1ccc(NCc2nc3cc(C(=O)N(CCC(=O)OCC)c4ccccn4)ccc3n2C)cc1 [DABIGATRAN ETEXILATE]				Vd [4]: 0.54 L/kg; AUC/dose [5]: 3 kg·h/L; half-life [6]: 1.2 h; bioavailability [11]: 1.9%; MRT [8]: 1.6 h; clearance [10]: 9.83 mL/min/kg
COc1cc(C(=O)N2C[C@H](C)OC[C@@H]2CCO)cc2nc(N[C@H](C)c3cccc(Cl)c3)oc12	2.8	45	10.1	
COc1cc(C(=O)N2CC(C)C(O)CC2C2CC2)cc2nc(NCc3cccc(Cl)c3)oc12 (racemic)	0.26	63.3	13.8	
COc1cc(C(=O)N2CC(C)(CCO)OC[C@H]2C)cc2nc(NCc3cc(Cl)ccn3)oc12 (stereo partly drawn)	8	41.7		Vd [4]: 2 L/kg; AUC/dose [5]: 0.23 kg·h/L; half-life [6]: 0.44 h; NOAEL [7]: > 10000 ng/mL; MRT [8]: 0.46 h; blood plasma ratio [9]: 1.08; clearance [10]: 66.7 mL/min/kg
COc1cc(C(=O)N2CCC(O)C(C)C2)cc2nc(NCc3cc(Cl)ccn3)oc12 (racemic)	3.6	14.3	4.1	
